{"source": "the RNAGym collection of RNA variant scans (doi:10.1126/science.aae0568)", "parents": {"B1": {"name": "tRNA (parent)", "chain": "GUUCCGUUGGCGUAAUGGUAACGCGUCUCCCUCCUAAGGAGAAGACUGCGGGUUCGAGUCCCGUACGGAACG"}}, "note": "Fewer inactive variants are shown than the library holds.", "data": [{"variants_of": "B1", "experiment": "yeast fitness relative to wild type (ratio to wild type); higher = fitter; tRNA-Arg(CCU), competitive growth, 37 C, YPD", "how_it_was_run": "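Variants of the tRNA-Arg(CCU) gene were chemically synthesised with a 3% per-site mutation rate across 69 sites and placed at the native genomic locus in Saccharomyces cerevisiae. Six parallel replicates of the pooled strains were competed in YPD at 37°C for 24 hours, and gene amplicons from the start and end populations were read by 100-nucleotide paired-end sequencing. Darwinian fitness relative to wild type was derived from changes in genotype frequencies. Genotypes required ≥ 100 starting reads, and estimates < 0.5 were set to 0.5.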", "values": [{"variant": "GUUCCGUUGGCGUAAUAGUAAUGCGUCUCCCUCCUAAGGAGAUGACUGCGGGUUCGAGUCCCGUACGGAACG", "note": "[G17A C22U A43U]", "yeast fitness": 0.639}, {"variant": "GUUCCGUUGGCGUAAUAGUAACGCGUCUCCCUCCUAAGGAGGAGACUGCGGGUUCGAGUCCCGUACGGACCG", "note": "[G17A A42G A70C]", "yeast fitness": "≤ 0.5"}, {"variant": "GUUCCGUUGGCGUAAUAGUAACGCGUCUCCCUCCUAAGGAGACGACUGUGGGUACCAGUCCCGUUCGGACCG", "note": "[G17A A43C C49U U54A G56C A65U A70C]", "yeast fitness": 0.565}, {"variant": "GUUCCGUUGGCGUAAUAGUAAGGCGUCUCCCUCCUAAGGAGAAGACUGCGGGUUCGAGUCCCGUACGGAACG", "note": "[G17A C22G]", "yeast fitness": 0.837}, {"variant": "GUUCCGUUGGCGUAAUAGUAAAGCGUCUCCCUCCUAAGGAGAAGACUGCGGGUUCGAGUCCCGUACGGAACG", "note": "[G17A C22A]", "yeast fitness": 0.645}, {"variant": "GUUCCGUUGGCGUAAUAGUAACGCGUCUCCCUCCUAAGGUGAAGACUGCGGGUUCGACUCCCGUACGGAACG", "note": "[G17A A40U G58C]", "yeast fitness": 0.672}, {"variant": "GUUCCGUUGGCGUAAUAGUAACGCGUCUCCCUCCUAAGGAGAAGUCUGCGGAUUCGAGUCUCGUACGGAACG", "note": "[G17A A45U G52A C61U]", "yeast fitness": "≤ 0.5"}, {"variant": "GUUCCGUUGGCGUAAUAGUAACGCGUCUCCCUCCUAAGGAGAAGCCUGCGGGUUCGAGUCCCGUACGGAACG", "note": "[G17A A45C]", "yeast fitness": 0.735}, {"variant": "GUUCCGUUGGCGUAAUAGUAACGCGUCUCCCUCCUAAGGAGAAGUCUGCGGGUUCGAGUCCCGUACGGAACG", "note": "[G17A A45U]", "yeast fitness": 0.763}, {"variant": "GUUCCGUUGGCGUAAUAGUAACGCGUCUCCCUCCUAUAGAGAAGACUGCGGGUUCGAGUCCCGUACGGAACG", "note": "[G17A A37U G38A]", "yeast fitness": "≤ 0.5"}, {"variant": "GUUCCGUUGGCGUAAUAGUAUCGCGUCUCCCUCGUAACGAGAAGACUGCGGGUUCCAGUCCCGUACGGAACG", "note": "[G17A A21U C34G G38C G56C]", "yeast fitness": "≤ 0.5"}, {"variant": "GUUCCGUUGGCGUAAUAGUAAAGCGUCUCCCUCCUAAGGAGAAGACUGCGGGUUCGAGUUUCGUACGGAACG", "note": "[G17A C22A C60U C61U]", "yeast fitness": "≤ 0.5"}, {"variant": "GUUCCGUUGGCGUAAUAGUUACGUGUCUCCCUCCUAAGGAGAAGACUGCGGGAUCGAGUCCCGUACGGAACG", "note": "[G17A A20U C24U U53A]", "yeast fitness": "≤ 0.5"}, {"variant": "GUUCCGUUGGCGUAAUAGUUACGUGUCUCCCUCCUAAGGAGAAGACUGCGGGUUCGAGUCCCGUACGGAACG", "note": "[G17A A20U C24U]", "yeast fitness": 0.547}, {"variant": "GUUCCGUUGGCGUAAUAGUAACGCGUCUCCCUCCUACGGAGAAGACUGCGGGUUCGAGUCCCGUCCGGAACG", "note": "[G17A A37C A65C]", "yeast fitness": "≤ 0.5"}, {"variant": "GUUCCGUUGGCGUAAUAGUAAAGCGUCUCCCUCCUAAGGAGAAGACUGCGGGUUCGAGUCCCAUACGGAACG", "note": "[G17A C22A G63A]", "yeast fitness": "≤ 0.5"}, {"variant": "GUUCCGUUGGCGUAAUAGUAACGCGUCUCCCUCCUAAGGAGAAGACUGCGGGUUCGCGUCCCAUACAGAACG", "note": "[G17A A57C G63A G67A]", "yeast fitness": "≤ 0.5"}, {"variant": "GUUCCGUUGGCGUAAUAGUACCGCGUCUCCUUCCUAAGGAGAAGACUGCGGGUUCGAGUCCCGUACGGAACG", "note": "[G17A A21C C31U]", "yeast fitness": "≤ 0.5"}, {"variant": "GUUCCGUUGGCGUAAUAGUAAUGCGUCUCCCUCCUAAGGAGAAGACUGCGGGUUCGAGUCCCGUAUGGAACG", "note": "[G17A C22U C66U]", "yeast fitness": 0.589}, {"variant": "GUUCCGUUGGCGUAAUAGUAAUGCGUCUCCCUCCUAAGGAGAAGGCUGCGGGUUCGAGUCCCGUACGGAACG", "note": "[G17A C22U A45G]", "yeast fitness": "≤ 0.5"}, {"variant": "GUUCCGUUGGCGUAAUAGUAGAGCGUCUCCCUCCUAAGGUGAAGACUGCGGGUUCGAGUCUCGUACGGAACG", "note": "[G17A A21G C22A A40U C61U]", "yeast fitness": "≤ 0.5"}, {"variant": "GUUCCGUUGGCGUAAUAGUACCGCGUCUUCCUCCUAAGGAGAAGACUACGGGUUCGAGUCCCGUACGGAACG", "note": "[G17A A21C C29U G48A]", "yeast fitness": 0.652}, {"variant": "GUUCCGUUGGCGUAAUAGUAGCACGUGUCCCUCCUAUGGAGAAAACUGUGGGUUCGAGUCCCGUACGGAACG", "note": "[G17A A21G G23A C27G A37U G44A C49U]", "yeast fitness": "≤ 0.5"}, {"variant": "GUUCCGUUGGCGUAAUAGUUACGUGUCUCCCUCCUAAGGAGAAGACUGCGGGUUCGAGUCCCGUUCGGAACG", "note": "[G17A A20U C24U A65U]", "yeast fitness": "≤ 0.5"}, {"variant": "GUUCCGUUGGCGUAAUAGUAACGAGUCUCCCUCCUAAGGAGAAGAAUGCGGGUUCGAGUCCCGUACGGAACG", "note": "[G17A C24A C46A]", "yeast fitness": 0.727}, {"variant": "GUUCCGUUGGCGUAAUAGUAAUGCGUCUCCCUCCUACGGAGAAGACUGCGGGUUUGAGUCCCGUACGGAACG", "note": "[G17A C22U A37C C55U]", "yeast fitness": "≤ 0.5"}, {"variant": "GUUCCGUUGGCGUAAUAGUAAGGCGUAUCCCUCCUAAGGAGAAGACUGCGGGUUCGAGUCCGGUACGGAACG", "note": "[G17A C22G C27A C62G]", "yeast fitness": "≤ 0.5"}, {"variant": "GUUCCGUUGGCGUAAUAGUAACGCGUCUCCCUCCUAAGGAGCAGACUGCGGGUUCGAGUCCCGUACGGAACG", "note": "[G17A A42C]", "yeast fitness": 0.645}, {"variant": "GUUCCGUUGGCGUAAUAGUAAGGCGUCUCCGUGCUAAGGAGAAGACUGCGGGUUCGAGUCCCGUACGGAACG", "note": "[G17A C22G C31G C33G]", "yeast fitness": "≤ 0.5"}, {"variant": "GUUCCGUUGGCGUAAUAGUAAAGCGUCUCCCUCCUAAGGAGAAGCUUGCGGGUUCGAGUCACGUACGGAACG", "note": "[G17A C22A A45C C46U C61A]", "yeast fitness": "≤ 0.5"}, {"variant": "GUUCCGUUGGCGUAAUAGUAACGCGUCUCCCUCCUAAGGAGAUGACUGCGGGUUCGAGUCCCGUACGGAACG", "note": "[G17A A43U]", "yeast fitness": 0.81}, {"variant": "GUUCCGUUGGCGUAAUAGUAACGCGUCUCCCUCCUAAGGAGACGACUGCGGGUUCGAGUCCCGUACGGAACG", "note": "[G17A A43C]", "yeast fitness": 0.698}, {"variant": "GUUCCGUUGGCGUAAUAGUAACGCGUCUCCCUCCUAAGGAGAGGACUGCGGGUUCGAGUCCCGUACGGAACG", "note": "[G17A A43G]", "yeast fitness": 0.735}, {"variant": "GUUCCGUUGGCGUAAUAGUAGCGCGUCUCCCUCCUAAGGAGAAGACUGCGGGUUCGAGUCCCGUACGGAACG", "note": "[G17A A21G]", "yeast fitness": 0.765}, {"variant": "GUUCCGUUGGCGUAAUAGUGACGCGUCUCCCUCCUAAGGAGAAGACUGCGGGUUCGCGUCCCGUACGGAACG", "note": "[G17A A20G A57C]", "yeast fitness": 0.558}, {"variant": "GUUCCGUUGGCGUAAUAGUAACGAGUCUCCCUCCAAAGGAGAAGACUGCGGGUUCGAGUCCCGUACGGAACG", "note": "[G17A C24A U35A]", "yeast fitness": "≤ 0.5"}, {"variant": "GUUCCGUUGGCGUAAUAGUAACGCGUCUCCCUCCUAAGGAGUAGACUGCGGGUUUGAGUCCAGUACGGAACG", "note": "[G17A A42U C55U C62A]", "yeast fitness": "≤ 0.5"}, {"variant": "GUUCCGUUGGCGUAAUAGUGACGCGUCUCCCUCCUAAGGAGAAGACUGCGGGUUCGAGUCCCGUACGGAACG", "note": "[G17A A20G]", "yeast fitness": 0.793}]}]}
